ANO1 block – TMEM16A chloride channel inhibitors, primary screen, cell-based, HTS. normalized B-score (activity score, 25-100; higher = stronger inhibition) at 10 µM. Anoctamin-1 (Mus musculus), Q8BHY3. AID 588511, 2011. HEK293 TMEM16A/YFP iodide influx fluorescence, ionomycin. 310,000 tested, 1.2% active;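 active = ratio plate-corrected score three or more library SD toward inhibition, starting fluorescence score within five deviations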;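 note: score derived from kinetic fluorescence span divided by baseline fluorescence per well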
MC4R ag barr – MC4R agonists recruiting beta-arrestin, primary screen, cell-based, luminescence, agonist arm of biased-ligand search; 360,000 tested, 0.98% active; activation, % at 8.9 µM; U2OS MC4R beta-arrestin complementation; percent of melanotan II response, DMSO zero;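 active = activation above a per-plate cutoff, the mean activation of sample wells on that plate plus 3 SD, cut at about 8% in these data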
CSC inhib – cancer stem cell viability inhibitors, primary screen, luminescence; 300,000 tested, 1.1% active; AID 2717, 2010; cancer stem cell-like cells viability; inhibition, % at 7.5 µM; in the data active = inhibition above about 75%; inconclusive = no clear call, values can overlap the other calls; tested in HMLE shEcad cells
TMEM16A act – TMEM16A chloride channel activators or potentiators, primary screen, cell-based, HTS. B-score at 10 µM. Anoctamin-1 (Mus musculus), Q8BHY3. 340,000 tested, 0.3% active. HEK293 TMEM16A/YFP-H148Q/I152L, iodide quench fluorescence; hits give low values;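 active = fluorescence-ratio B-score plate-corrected deviation score at least 3 library SD below zero, with starting fluorescence score within 5 deviations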;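 note: channel opened by trigger with iodide after compound preincubation; score built on the fluorescence ratio of max minus min over baseline; more negative score means more quench and so TMEM16A activation or potentiation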
MC4R antag cAMP – MC4R antagonists of cAMP signaling, primary screen, cell-based, TR-FRET, antagonist arm of biased-ligand search. 360,000 tested, 0.48% active. MC4R-expressing cells, MTII-stimulated cAMP, LANCE TR-FRET. Melanocortin receptor 4 (Homo sapiens), P32245. inhibition, % at 6.5 µM;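 active = inhibition above its plate's cutoff, the mean of tested wells on that plate plus 3 SD, cut at about 29% in these data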;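 note: 0% = Melanotan II alone and 100% = Melanotan II plus saturating MCL0020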
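Assay system: U2OS-MC4R stable cell line; Also added: Melanotan II; Technique: Eu-cAMP/anti-cAMP TR-FRET, emission 671 nm; Times: 30-min compound, 1-h challenge, 1-h detection, room temperature.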
Beta apoptosis – inhibitors of cytokine-induced beta cell apoptosis, primary screen, luminescence; INS-1E cytokine-induced death, ATP luminescence, 48 h; percent of positive-control rescue, neutral wells zero; protection from apoptosis, % (concentration not given with the values); 300,000 tested, 0.8% active; AID 435005, 2010;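 active = Every replicate reaches about 75%, or at least half do and their mean reaches it too, limit read from the data; inconclusive = At least half of replicates reach the limit but their mean does not; inactive = Under half of replicates reach the limit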;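 note: 0% = cytokine-treated negative control wells and 100% = positive control rescue; higher means more ATP so stronger rescue from cytokine killing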
U2OS cAMP counter – nonselective cAMP signaling inhibitors, parental cells, counter-screen for MC4R biased antagonist project, cell-based, TR-FRET, U2OS, forskolin, triplicate. shares compounds with MC4R antag cAMP. LANCE TR-FRET. inhibition, % at 6.5 µM. 1,600 tested, 26% active;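 active = mean inhibition over triplicates above the low-control well mean plus 3 SD, set per campaign, cut at about 13% in these data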;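 note: signal is single emission at 671 nm which falls as cellular cAMP rises; 0% = forskolin-stimulated wells and 100% = buffer without forskolin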
MC4R antag conf – MC4R cAMP antagonists, retest, confirmation, cell-based, TR-FRET; 1,600 tested, 27% active; inhibition, % at 6.5 µM; shares compounds with MC4R antag cAMP; MC4R-expressing cells, MTII-stimulated cAMP; in the data active = inhibition above about 29%;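 note: 0% = agonist stimulated wells alone and 100% = agonist stimulated wells plus saturating reference antagonist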
* marks the source's active call; other numbers are inactive results; i = inactive; ? = inconclusive; · = no result given. Rows were chosen to be rich in hits. Some 3.8% of all compounds tested hit in one or more screens of this group.

SMILES	ANO1 block	MC4R ag barr	CSC inhib	TMEM16A act	MC4R antag cAMP	Beta apoptosis	U2OS cAMP counter	MC4R antag conf
COc1ccccc1S(=O)(=O)Nc1cc(C)nn1-c1ccc(C)cc1	i	1.1	29.1	i	0.3	-3.1	·	·
CCOc1ccccc1C(=O)N1CCN(c2cccc(Cl)c2)CC1	i	-1.6	62.7	i	-18.7	21.4	·	·
COc1ccc(C2=Nn3c(nnc3-c3ccccc3)SC2)cc1OC	i	0.7	15.7	i	-1.0	-5.8	·	·
CC(=O)c1ccc(S(=O)(=O)N2CCN(C(=O)CSc3ccc(C)c(C)c3)CC2)cc1	i	0.3	7.1	i	34.5*	-4.8	-3.1	1.0
CC(=O)OC1OCCOC1NC(=S)Nc1ccc(C)cc1 (stereo unspecified)	i	-0.7	-11.0	i	32.0*	4.1	1.1	-8.1
COc1ccc(CC(=O)Oc2ccc(Br)cc2F)cc1S(=O)(=O)N1CCOCC1	i	-2.0	-3.5	i	17.4	-5.7	·	·
COc1ccc(CCN2C(=O)CC(N3CCN(S(=O)(=O)c4ccccc4)CC3)C2=O)cc1OC (stereo unspecified)	i	-1.0	2.3	i	33.5*	-1.5	-0.9	-8.5
CC(=O)NC1CC2CCCC(C1)N2C(=O)Nc1c(C)cccc1C (stereo unspecified)	·	0.3	·	·	4.6	·	·	·
CN1CCc2c(sc(/N=C/c3cc(Cl)ccc3O)c2C#N)C1	i	-0.8	-8.4	i	39.1*	-0.9	1.4	3.7
COc1ccc(-c2cc(C(=O)N(C)CC(=O)Nc3ccccc3C(F)(F)F)c3ccccc3n2)cc1OC	·	-0.7	·	i	31.0*	·	2.4	11.6
CCOC(=O)Cc1cc(=O)n2[nH]cc(-c3ccc(Cl)cc3)c2n1	i	-1.2	3.1	i	30.5*	-2.4	1.1	2.5
CCC(C(=O)OCC(=O)Nc1ccc(OC)cc1OC)c1ccccc1 (stereo unspecified)	i	0.8	6.3	i	-5.7	-3.9	·	·
COc1ccccc1NC(=O)NC1CCS(=O)(=O)C1 (stereo unspecified)	i	-1.2	-13.8	i	33.7*	-2.3	1.7	5.5
O=C(Nc1ccccc1N1CCCCC1)c1ccc(Cl)c([N+](=O)[O-])c1	i	1.4	79.8*	i	41.1*	1.0	3.4	51.3*
N#Cc1ccc(/C=C/C(=O)c2ccco2)cc1	i	-1.2	-2.7	i	30.8*	-4.5	-2.5	8.3
NC(N)=NS(=O)(=O)c1ccc(N/C=C\C(=O)c2ccncc2)cc1	i	0.0	1.6	i	30.6*	-3.9	-3.0	-27.3
CCc1cc(=O)oc2cc3oc(C)c(C)c3cc12	i	-1.8	-37.1	i	-6.3	-6.8	·	·
O=C(COC(=O)c1ccc(Cl)c([N+](=O)[O-])c1)Nc1ccccc1OC(F)F	i	-1.7	0.6	i	33.6*	-10.8	21.1*	46.7*
Cc1ccc(OC(=O)N(C)C[C@@H]2OCc3cn(nn3)CCCC(=O)N([C@H](C)CO)C[C@H]2C)cc1	·	0.3	·	·	-1.8	·	·	·
CC1(C(=O)Nc2cccnc2)Cc2c(-c3ccc4c(c3)OCO4)ccnc2O1 (stereo unspecified)	·	2.0	·	·	1.9	·	·	·
Cc1nn(CC(=O)Nc2ccccn2)c(C)c1Br	i	2.2	4.5	i	32.3*	-2.6	1.5	-1.4
CCNC(=S)N(Cc1ccccc1)Cc1nc2ccccc2c(=O)[nH]1	i	-0.6	-2.0	i	4.5	-6.3	·	·
O=C(CCN1Cc2ccccc2C1)c1ccc2c(c1)OCCO2	i	-3.2	?	i	33.5*	-20.6	18.4*	31.2*
CNC(C)C(=O)NC(C(=O)NC(C)C(=O)Nc1cccc2ccccc12)C(C)C (stereo unspecified)	·	1.3	·	·	15.4	·	·	·
Cc1ccc2nc(N3C(=O)C(O)=C(C(=O)c4ccc(C)o4)C3c3cccc(O)c3)sc2c1 (stereo unspecified)	i	0.3	-8.3	i	31.4*	4.2	1.8	13.3
SMILES	ANO1 block	MC4R ag barr	CSC inhib	TMEM16A act	MC4R antag cAMP	Beta apoptosis	U2OS cAMP counter	MC4R antag conf
O=[N+]([O-])c1cc(S(=O)(=O)C(F)(F)F)ccc1Sc1nc2ccccc2[nH]1	i	-0.8	113.1*	i	29.7*	-9.8	6.4	39.8*
COc1ccc(-c2cc(C(=O)Nc3cc(C)on3)no2)cc1OC	i	-1.9	-7.3	i	30.5*	-11.8	2.3	-1.4
COc1ccc(S(=O)(=O)NNC(=O)c2cccs2)cc1	i	0.1	-12.4	i	32.5*	-3.0	1.4	-5.4
Cc1cc(S(=O)(=O)NCC(c2ccc3c(c2)OCO3)N2CCOCC2)ccc1F (stereo unspecified)	i	-1.5	15.0	i	7.4	-0.7	·	·
Clc1ccc(-c2nnc(-c3ccco3)nc2N2CCCCC2)cc1	i	-0.5	·	i	29.4*	·	0.0	6.1
CC1CN(c2ccc([N+](=O)[O-])c(NCCOc3ccccc3)c2)CC(C)N1 (stereo unspecified)	i	-1.8	61.8	i	1.1	1.3	·	·
C=CCOC(=O)COc1ccc2c3c(c(=O)oc2c1)CCCC3	·	3.4	·	·	-1.4	·	·	·
CCCc1cc(=O)oc2cc(OCC(=O)NCCCN3CCOCC3)ccc12	i	-1.8	-15.1	i	-4.1	·	·	·
COc1ccc(NC(=O)c2ccc(CN3CCc4ccccc4C3)cc2)c(OC)c1	i	-0.7	42.3	i	3.9	2.0	·	·
COc1cc(OC)cc(C(=O)N2CCN(Cc3ccccc3[N+](=O)[O-])CC2)c1	i	2.5	-19.0	i	28.7*	-31.0	-1.6	-8.6
O=C(Nc1ccccc1Cl)c1ccc2c(=O)n3c(nc2c1)CCC3	·	0.2	·	i	4.1	-0.4	·	·

High-throughput results from PubChem BioAssay.
